In brackets after ≈: the same amount, converted by molar mass. Activity calls are given as the source filed them. The rule behind the calls is not given here.
Legend:
Assay type in all cases: functional
Escherichia coli [1] = assay: Antimicrobial activity against Escherichia coli NCIM 2065 at 1000 ug/disk after 24 hrs by disk diffusion method; conditions: NCIM 2065, 24 h, read-out: DIZ
Procedure, shortened: (§1)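 Disc diffusion on Mueller–Hinton agar. 100 µl of bacterial suspension at 10⁸ CFU/ml is spread on the plate. Discs carry test compounds at two loadings, dissolved in DMSO; DMSO alone serves as negative control. Ofloxacin disc is the positive reference. Plates are incubated at 37 °C for 24 h, and the inhibition zone diameter is measured.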

Bacillus subtilis [2] = assay: Antimicrobial activity against Bacillus subtilis NCIM 2063 at 1000 ug/disk after 24 hrs by disk diffusion method; conditions: NCIM 2063, 24 h, read-out: DIZ; procedure, shortened: as §1
Bacillus cereus [3] = assay: Antimicrobial activity against Bacillus cereus NCIM 2155 at 500 ug/disk after 24 hrs by disk diffusion method; conditions: NCIM 2155, 24 h, read-out: DIZ; procedure, shortened: as §1
Bacillus cereus [4] = assay: Antimicrobial activity against Bacillus cereus NCIM 2155 at 1000 ug/disk after 24 hrs by disk diffusion method; conditions: NCIM 2155, 24 h, read-out: DIZ; procedure, shortened: as §1
Aliivibrio fischeri [5] = assay: Antimicrobial activity against Vibrio fischeri NCIM 2154 at 500 ug/disk after 24 hrs by disk diffusion method; conditions: NCIM 2154, 24 h, read-out: DIZ
Procedure, shortened: (§2)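 Disc diffusion. 100 µl of bacterial suspension at 10⁸ CFU/ml was spread on Mueller–Hinton agar. Discs loaded with test compound dissolved in DMSO were placed on the lawn, with a DMSO-only disc as negative control. Plates were incubated at 37 °C for 24 h, and the inhibition zone diameter was measured.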

Aliivibrio fischeri [6] = assay: Antimicrobial activity against Vibrio fischeri NCIM 2154 at 1000 ug/disk after 24 hrs by disk diffusion method; conditions: NCIM 2154, 24 h, read-out: DIZ; procedure, shortened: as §2
[7] = test system: Rhodococcus corynebacterioides; assay: Antimicrobial activity against Corynebacterium rubrum NCIM 2252 at 500 ug/disk after 24 hrs by disk diffusion method; conditions: Rhodococcoides corynebacterioides, NCIM 2252, 24 h; read-out: DIZ; procedure, shortened: as §1
[8] = test system: Rhodococcus corynebacterioides; assay: Antimicrobial activity against Corynebacterium rubrum NCIM 2252 at 1000 ug/disk after 24 hrs by disk diffusion method; conditions: Rhodococcoides corynebacterioides, NCIM 2252, 24 h; read-out: DIZ; procedure, shortened: as §1
Staphylococcus = assay: Antimicrobial activity against Staphylococcus albus NCIM 2178 at 1000 ug/disk after 24 hrs by disk diffusion method; conditions: NCIM 2178, 24 h, read-out: DIZ; procedure, shortened: as §2
Proteus vulgaris [9] = assay: Antimicrobial activity against Proteus vulgaris NCIM 2027 at 500 ug/disk after 24 hrs by disk diffusion method; conditions: NCIM 2027, 24 h, read-out: DIZ; procedure, shortened: as §1
Proteus vulgaris [10] = assay: Antimicrobial activity against Proteus vulgaris NCIM 2027 at 1000 ug/disk after 24 hrs by disk diffusion method; conditions: NCIM 2027, 24 h, read-out: DIZ; procedure, shortened: as §1
Aspergillus flavus [11] = assay: Antimicrobial activity against Aspergillus flavus NCIM 902 at 1000 ug/disk after 72 hrs by disk diffusion method; conditions: NCIM 902, 72 h, read-out: DIZ
Procedure, shortened: (§3)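 Disc diffusion on Sabouraud's dextrose agar. 100 µl of fungal suspension at 10⁶ CFU/ml is spread on the plate. Discs carry test compounds at two loadings in DMSO; DMSO alone is the negative control. Clotrimazole disc is the positive reference. Plates are incubated at 27 °C for 72 h, and the zone of inhibition diameter is measured.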

Rhodotorula mucilaginosa [12] = assay: Antimicrobial activity against Rhodotorula rubra NCIM 3174 at 500 ug/disk after 72 hrs by disk diffusion method; conditions: NCIM 3174, 72 h, read-out: DIZ
Procedure, shortened: (§4)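 Fungal disc diffusion. 100 µl of suspension at 10⁶ CFU/ml was spread on Sabouraud's dextrose agar. Discs carrying test compound in DMSO were applied, with a DMSO-only disc as negative control. Plates were incubated at 27 °C for 72 h, and the zone of inhibition diameter was measured.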

Rhodotorula mucilaginosa [13] = assay: Antimicrobial activity against Rhodotorula rubra NCIM 3174 at 1000 ug/disk after 72 hrs by disk diffusion method; conditions: NCIM 3174, 72 h, read-out: DIZ; procedure, shortened: as §4
Aspergillus fumigatus [14] = assay: Antimicrobial activity against Aspergillus fumigatus NCIM 902 at 500 ug/disk after 72 hrs by disk diffusion method; procedure, shortened: as §3
Aspergillus fumigatus [15] = assay: Antimicrobial activity against Aspergillus fumigatus NCIM 902 at 1000 ug/disk after 72 hrs by disk diffusion method; conditions: NCIM 902, 72 h, read-out: DIZ; procedure, shortened: as §3
Aspergillus parasiticus [16] = assay: Antimicrobial activity against Aspergillus parasiticus NCIM 904 at 1000 ug/disk after 72 hrs by disk diffusion method; conditions: NCIM 904, 72 h, read-out: DIZ; procedure, shortened: as §3
Penicillium chrysogenum [17] = assay: Antimicrobial activity against Penicillium chrysogenum NCIM 707 at 500 ug/disk after 72 hrs by disk diffusion method; procedure, shortened: as §3
Penicillium chrysogenum [18] = assay: Antimicrobial activity against Penicillium chrysogenum NCIM 707 at 1000 ug/disk after 72 hrs by disk diffusion method; procedure, shortened: as §3
Lipomyces lipofer [19] = assay: Antimicrobial activity against Lipomyces lipofer NCIM 3252 at 500 ug/disk after 72 hrs by disk diffusion method; procedure, shortened: as §3
Lipomyces lipofer [20] = assay: Antimicrobial activity against Lipomyces lipofer NCIM 3252 at 1000 ug/disk after 72 hrs by disk diffusion method; procedure, shortened: as §3
Klebsiella aerogenes = assay: Antimicrobial activity against Klebsiella aerogenes NCIM 2239 at 1000 ug/disk after 24 hrs by disk diffusion method; conditions: NCIM 2239, 24 h, read-out: DIZ; procedure, shortened: as §1
Pseudomonas aeruginosa = assay: Antimicrobial activity against Pseudomonas aeruginosa NCIM 2200 at 1000 ug/disk after 24 hrs by disk diffusion method; conditions: NCIM 2200, 24 h, read-out: DIZ; procedure, shortened: as §1
Aspergillus flavus [21] = assay: Antimicrobial activity against Aspergillus flavus NCIM 902 after 72 hrs by serial dilution method; conditions: NCIM 535, 72 h, in the assay text read “NCIM 535” for “NCIM 902”
Procedure, shortened: (§5)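 MIC by broth dilution in Sabouraud's dextrose broth, only for fungi sensitive in disc diffusion. Two-fold serial dilutions of compounds are made in 1 ml broth per tube, range 3.9 to 1000. Inoculated tubes are incubated at 27 °C for 72 h.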

Rhodotorula mucilaginosa [22] = assay: Antimicrobial activity against Rhodotorula rubra NCIM 3174 after 72 hrs by serial dilution method; conditions: NCIM 3174, 72 h
Procedure, shortened: (§6)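 MIC by broth dilution in Sabouraud's dextrose broth, run only on fungi found sensitive in the disc assay. Twofold serial dilutions were made in 1 ml broth per tube, covering 3.9 to 1000. Inoculated tubes were incubated at 27 °C for 72 h.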

Aspergillus parasiticus [23] = assay: Antimicrobial activity against Aspergillus parasiticus NCIM 904 after 72 hrs by serial dilution method; conditions: NCIM 904, 72 h; procedure, shortened: as §5
Trichoderma viride [24] = assay: Antimicrobial activity against Trichoderma viride NCIM 1195 after 72 hrs by serial dilution method; conditions: NCIM 1195, 72 h; procedure, shortened: as §6
Trichoderma viride [25] = assay: Antimicrobial activity against Trichoderma viride NCIM 1195 at 500 ug/disk after 72 hrs by disk diffusion method; procedure, shortened: as §4
Trichoderma viride [26] = assay: Antimicrobial activity against Trichoderma viride NCIM 1195 at 1000 ug/disk after 72 hrs by disk diffusion method; conditions: NCIM 1195, 72 h, read-out: DIZ; procedure, shortened: as §4
Escherichia coli [27] = assay: Antimicrobial activity against Escherichia coli NCIM 2065 after 24 hrs by serial dilution method; conditions: NCIM 2065, 24 h
Procedure, shortened: (§7)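 Broth dilution MIC in nutrient broth, run only for organisms found sensitive in disc diffusion. Compounds are two-fold serially diluted in 1 ml sterile broth per tube, spanning 3.9 to 1000. Inoculated tubes are incubated at 37 °C for 24 h.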

Bacillus subtilis [28] = assay: Antimicrobial activity against Bacillus subtilis NCIM 2063 after 24 hrs by serial dilution method; conditions: NCIM 2063, 24 h; procedure, shortened: as §7
Aliivibrio fischeri [29] = assay: Antimicrobial activity against Vibrio fischeri NCIM 2154 after 24 hrs by serial dilution method; conditions: NCIM 2154, 24 h

SMILES | zone of inhibition at 1000 µg/disc (Escherichia coli [1]) [mm] | zone of inhibition at 1000 µg/disc (Bacillus subtilis [2]) [mm] | zone of inhibition at 500 µg/disc (Bacillus cereus [3]) [mm] | zone of inhibition at 1000 µg/disc (Bacillus cereus [4]) [mm] | zone of inhibition at 500 µg/disc (Aliivibrio fischeri [5]) [mm] | zone of inhibition at 1000 µg/disc (Aliivibrio fischeri [6]) [mm] | zone of inhibition at 500 µg/disc [7] [mm] | zone of inhibition at 1000 µg/disc [8] [mm] | zone of inhibition at 1000 µg/disc (Staphylococcus) [mm] | zone of inhibition at 500 µg/disc (Proteus vulgaris [9]) [mm] | zone of inhibition at 1000 µg/disc (Proteus vulgaris [10]) [mm] | zone of inhibition at 1000 µg/disc (Aspergillus flavus [11]) [mm] | zone of inhibition at 500 µg/disc (Rhodotorula mucilaginosa [12]) [mm] | zone of inhibition at 1000 µg/disc (Rhodotorula mucilaginosa [13]) [mm] | zone of inhibition at 1000 µg/disc (Aspergillus fumigatus [15]) [mm] | zone of inhibition at 1000 µg/disc (Aspergillus parasiticus [16]) [mm] | diameter of the inhibition zone (DIZ) (Lipomyces lipofer [19]) | zone of inhibition at 1000 µg/disc (Klebsiella aerogenes) [mm] | zone of inhibition at 1000 µg/disc (Pseudomonas aeruginosa) [mm] | MIC (Aspergillus flavus [21]) [µg/mL] | further results
CC1(C)CC(=O)C2=C(C1)Nc1c(ccc3ccccc13)C2c1ccc(Cl)cc1 (centres undefined) | 9 | 10 | 10 | 13 | 7 | 9 | 7 | 10 | 9 | 9 | 10 | 8 | 9 | 13 | 8 | 17 | inactive | 11 | 9 | 125 (≈ 322 µM) | diameter of the inhibition zone (DIZ) (Aspergillus fumigatus [14]): inactive; diameter of the inhibition zone (DIZ) (Penicillium chrysogenum [17]): inactive; diameter of the inhibition zone (DIZ) (Penicillium chrysogenum [18]): inactive; diameter of the inhibition zone (DIZ) (Lipomyces lipofer [20]): inactive; MIC (Rhodotorula mucilaginosa [22]): 15.6 µg/mL (≈ 40.2 µM); MIC (Aspergillus parasiticus [23]): 3.9 µg/mL (≈ 10.1 µM); MIC (Trichoderma viride [24]): 62.5 µg/mL (≈ 161 µM); zone of inhibition at 500 µg/disc (Trichoderma viride [25]; NCIM 1195, 72 h, read-out: DIZ): 7 mm; zone of inhibition at 1000 µg/disc (Trichoderma viride [26]): 9 mm; MIC (Escherichia coli [27]): 62.5 µg/mL (≈ 161 µM); MIC (Bacillus subtilis [28]): 31.2 µg/mL (≈ 80.4 µM); MIC (Aliivibrio fischeri [29]): 62.5 µg/mL (≈ 161 µM)
O=C1CCCC2=C1C(c1ccc(Cl)cc1)c1ccc3ccccc3c1N2 (centres undefined) | 8 | 12 | 10 | 13 | 8 | 9 | 7 | 8 | 10 | 7 | 9 | 10 | 12 | 16 | 10 | 12 | inactive | 9 | 10 | 62.5 (≈ 174 µM) | zone of inhibition at 500 µg/disc (Aspergillus fumigatus [14]; NCIM 902, 72 h, read-out: DIZ): 8 mm; zone of inhibition at 500 µg/disc (Penicillium chrysogenum [17]; NCIM 707, 72 h, read-out: DIZ): 7 mm; zone of inhibition at 1000 µg/disc (Penicillium chrysogenum [18]; NCIM 707, 72 h, read-out: DIZ): 8 mm; zone of inhibition at 1000 µg/disc (Lipomyces lipofer [20]; NCIM 3252, 72 h, read-out: DIZ): 9 mm; MIC (Rhodotorula mucilaginosa [22]): 3.9 µg/mL (≈ 10.8 µM); MIC (Aspergillus parasiticus [23]): 31.2 µg/mL (≈ 86.7 µM); MIC (Trichoderma viride [24]): 125 µg/mL (≈ 347 µM); diameter of the inhibition zone (DIZ) (Trichoderma viride [25]): inactive; zone of inhibition at 1000 µg/disc (Trichoderma viride [26]): 8 mm; MIC (Escherichia coli [27]): 62.5 µg/mL (≈ 174 µM); MIC (Bacillus subtilis [28]): 31.2 µg/mL (≈ 86.7 µM); MIC (Aliivibrio fischeri [29]): 62.5 µg/mL (≈ 174 µM)

Reference: ChEMBL document CHEMBL1138564, “Microwave-induced synthesis and anti-microbial activities of 7,10,11,12-tetrahydrobenzo[c]acridin-8(9H)-one derivatives” (2009)
